Laboratory results: ChEMBL document CHEMBL1154599 (J Med Chem, 2009)
The source made the active and inactive calls. No cut-off for these calls is given here.

Key:
Mus musculus [1] = species on record: Mus musculus; assay: Ex vivo inhibition of MAO-B in C57Bl mouse brain after 1 hr by radioenzymatic assay; type: functional
[2] = Permeability across PAMPA membrane assessed as permeability coefficient at 2.5 mM by HDM-PAMPA assay; type: ADME; settings: 2500 µM
Outline: (§1)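 Hexadecane artificial membrane (0.75 μL per well, applied as 5% v/v in hexane, hexane evaporated) on polycarbonate filters; donor and acceptor in 0.1 M phosphate buffer pH 6.8 with 5% DMSO (iso-pH); 5 h at room temperature, shaking at 75 rpm; quadruplicate. Donor and acceptor concentrations read by UV at λmax. Retention, CA(t)/CD(0) and Pe calculated by the stated equations, τLAG neglected; membrane integrity checked by electrical resistance.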

[3] = Permeability across PAMPA membrane assessed as amount of drug reaching acceptor compartment at 2.5 mM by HDM-PAMPA assay; type: ADME; settings: 2500 µM; outline: as §1
Mus musculus [4] = assay: Ex vivo inhibition of MAO-B in C57Bl mouse brain at 0.5 mg/kg, po after 8 hrs by radioenzymatic assay; type: functional; set-up: scale not given: the % may be the effect or the level left
Outline: (§2)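 C57Bl mice (n = 6 per group) given 0.5 mg/kg orally and killed at 0.5, 1, 2, 4, 8 or 16 h. Brain homogenates in 0.1 M phosphate pH 7.40 assayed radioenzymatically for MAO-B with [14C]PEA. Mean ± SEM, ANOVA with Dunnett's test.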

[5] = Octanol-water partition coefficient, log P by potentiometric titration; type: physicochemical
Cytochrome P450 2E1 = Cytochrome P450 2E1 (Homo sapiens, UniProt P05181); assay: Inhibition of human recombinant CYP2E1; type: ADME
Outline: (§3)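 Human recombinant CYP isoenzymes (supersomes) were incubated at 37 C with the test compound in incubation/NADPH-regenerating buffer plus a fluorogenic substrate. The substrate was 3-[2-(N,N-diethyl-N-methylammonium)ethyl]-7-methoxy-4-methylcoumarin for CYP2D6 and 7-methoxy-4-phenylcoumarin for CYP2E1. Fluorescent product was read at isoform-appropriate wavelengths, with a literature inhibitor as positive control. IC50 came from nonlinear regression of at least seven concentrations, each in duplicate.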

[6] = Aqueous solubility at pH 3.0 by turbidimetric method; type: physicochemical; settings: aqueous solution
Outline: (§4)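 DMSO stock of compound added in 2 μL portions, about 10 additions, to 50 mM Tris-HCl pH 7.4 or 50 mM acetate pH 3.0 at room temperature, final DMSO below 5%. Precipitation read as light-scattering absorbance rise at 600-820 nm. Solubility limit taken from a bilinear fit of absorbance against DMSO volume. Three independent assays, mean ± SEM.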

SH-SY5Y = assay: Cytotoxicity against human SH-SY5Y cells assessed as cellular damage up to 10 uM after 24 hrs by MTS assay; type: functional, cell-based
Outline: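 Human neuroblastoma SH-SY5Y cells kept in DMEM with 10% heat-inactivated FBS. Seeded at 6.25 × 10^4/cm2 and grown 72 h to subconfluence. Switched to serum-free neurobasal medium 30 min before compound, then 24 h at 37 °C with 1, 3, 10, 30 or 100 μM compound. Viability read by colorimetric MTS assay.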

Cytochrome P450 3A4 = Cytochrome P450 3A4 (Homo sapiens, UniProt P08684); assay: Inhibition of human recombinant CYP3A4; type: ADME
Outline: (§5)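 Human recombinant CYP supersomes incubated at 37 °C with compound in NADPH-regenerating buffer, with fluorogenic substrates: 3-cyano-7-ethoxycoumarin for CYP2C19, […] for CYP3A4. Fluorescence read on a plate reader. Known isoform inhibitors run as positive controls in every assay.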

Mus musculus [7] = assay: Ex vivo inhibition of MAO-B in C57Bl mouse brain at 0.5 mg/kg, po after 30 mins by radioenzymatic assay; type: functional; set-up: scale not given: the % may be the effect or the level left; outline: as §2
[8] = Dissociation constant, pKa by potentiometric titration; type: physicochemical
Outline: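 5 × 10^-4 M sample in 0.15 M KCl acidified to pH 1.8 with 0.5 M HCl, then titrated to pH 12.2 with carbonate-free 0.5 M KOH. Run at 25 ± 0.5 °C under slow argon flow, with a blank titration for standardization. pKa taken from the Bjerrum difference curve.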

[9] = Aqueous solubility at pH 7.4 by turbidimetric method; type: physicochemical; settings: aqueous solution; outline: as §4
[10] = biological target: T1, Amine oxidase [flavin-containing] B (Rattus norvegicus, UniProt P19643); assay: Inhibition of MAO-B from Wistar rat brain by radioenzymatic assay
T1 sequence (P19643 whole entry): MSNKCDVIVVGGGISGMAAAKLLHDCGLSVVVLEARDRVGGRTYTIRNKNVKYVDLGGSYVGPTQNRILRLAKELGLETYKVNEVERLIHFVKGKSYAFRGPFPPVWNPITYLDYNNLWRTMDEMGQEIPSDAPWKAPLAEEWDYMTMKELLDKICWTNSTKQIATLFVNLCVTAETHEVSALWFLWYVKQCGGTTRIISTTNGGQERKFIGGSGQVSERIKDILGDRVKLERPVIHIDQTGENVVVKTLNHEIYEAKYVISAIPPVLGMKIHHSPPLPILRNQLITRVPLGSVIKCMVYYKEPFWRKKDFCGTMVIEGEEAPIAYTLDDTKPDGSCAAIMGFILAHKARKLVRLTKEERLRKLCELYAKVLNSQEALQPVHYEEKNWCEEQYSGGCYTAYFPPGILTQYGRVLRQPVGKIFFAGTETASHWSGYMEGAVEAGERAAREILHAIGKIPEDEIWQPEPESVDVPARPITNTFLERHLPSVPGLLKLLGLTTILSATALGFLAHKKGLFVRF
Outline: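 Crude mitochondrial fraction from male Wistar rat brain (150-175 g), 500 μg protein in 0.1 M phosphate pH 7.40. Preincubated 30 min at 37 °C with compound. Substrate then added: [14C]5-HT 5 μM for 30 min (MAO-A) or [14C]PEA 0.5 μM for 10 min (MAO-B), 37 °C. Stopped with acid, deaminated metabolites extracted into ether or toluene, counted by scintillation.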

Cytochrome P450 2C19 = Cytochrome P450 2C19 (Homo sapiens, UniProt P33261); assay: Inhibition of human recombinant CYP2C19; type: ADME; outline: as §5
Rattus norvegicus = species on record: Rattus norvegicus; assay: Selectivity index, ratio of IC50 for rat MAO-A to IC50 for rat MAO-B
Outline: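 Ratio of IC50 values from rat brain mitochondrial radioenzymatic assays: MAO-A with [14C]5-HT 5 μM, 30 min, and MAO-B with [14C]PEA 0.5 μM, 10 min. Both after 30 min preincubation with compound at 37 °C.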

Mus musculus [11] = assay: Ex vivo inhibition of MAO-B in C57Bl mouse brain at 3 mg/kg, po or 3 mg/kg, ip after 1 hr by radioenzymatic assay; type: functional, organism-based
Outline: (§6)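 C57Bl mice (n = 6 per group) dosed orally or intraperitoneally at 3 mg/kg and killed 1 h later. Brains homogenized in 0.1 M phosphate pH 7.40. MAO-A ([14C]5-HT) and MAO-B ([14C]PEA) activities measured by radioenzymatic assay. Mean ± SEM, ANOVA with Dunnett's test.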

Cytochrome P450 2D6 = Cytochrome P450 2D6 (Homo sapiens, UniProt P10635); assay: Inhibition of human recombinant CYP2D6; type: ADME; outline: as §3
Mus musculus [12] = assay: Ex vivo inhibition of MAO-B in C57Bl mouse brain at 0.5 mg/kg, po after 2 hrs by radioenzymatic assay; type: functional; set-up: scale not given: the % may be the effect or the level left; outline: as §2
Mus musculus [13] = assay: Ex vivo inhibition of MAO-A in C57Bl mouse brain at 3 mg/kg, po or 3 mg/kg, ip after 1 hr by radioenzymatic assay; type: functional, organism-based; outline: as §6

Chain of Cytochrome P450 2D6 (P10635 whole entry): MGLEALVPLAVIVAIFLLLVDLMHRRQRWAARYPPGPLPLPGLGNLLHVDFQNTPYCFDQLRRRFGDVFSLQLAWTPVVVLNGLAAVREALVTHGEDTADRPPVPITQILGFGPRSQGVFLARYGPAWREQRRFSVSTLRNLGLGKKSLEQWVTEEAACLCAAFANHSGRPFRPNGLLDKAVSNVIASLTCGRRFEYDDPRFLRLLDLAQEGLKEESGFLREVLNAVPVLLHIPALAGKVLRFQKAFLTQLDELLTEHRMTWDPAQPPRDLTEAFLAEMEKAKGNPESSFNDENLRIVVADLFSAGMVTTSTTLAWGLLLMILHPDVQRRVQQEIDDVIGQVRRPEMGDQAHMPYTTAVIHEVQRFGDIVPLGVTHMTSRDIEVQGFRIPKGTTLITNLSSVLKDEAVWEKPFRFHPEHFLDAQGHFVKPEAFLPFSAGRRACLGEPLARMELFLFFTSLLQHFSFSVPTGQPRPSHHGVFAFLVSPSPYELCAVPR
Chain of Cytochrome P450 3A4 (P08684 whole entry, canonical isoform): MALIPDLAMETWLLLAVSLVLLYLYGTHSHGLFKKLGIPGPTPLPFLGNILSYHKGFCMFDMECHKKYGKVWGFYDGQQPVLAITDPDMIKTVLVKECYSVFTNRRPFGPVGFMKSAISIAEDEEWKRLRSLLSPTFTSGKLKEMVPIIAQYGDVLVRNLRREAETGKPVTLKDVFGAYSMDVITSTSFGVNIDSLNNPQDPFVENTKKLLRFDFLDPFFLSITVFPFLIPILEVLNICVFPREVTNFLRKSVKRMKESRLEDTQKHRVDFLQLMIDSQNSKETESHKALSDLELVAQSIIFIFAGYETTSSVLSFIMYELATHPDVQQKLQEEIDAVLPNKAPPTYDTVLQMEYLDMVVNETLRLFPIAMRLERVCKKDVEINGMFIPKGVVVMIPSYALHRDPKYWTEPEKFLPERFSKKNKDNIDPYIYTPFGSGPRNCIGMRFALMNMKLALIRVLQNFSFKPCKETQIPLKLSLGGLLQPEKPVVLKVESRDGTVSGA
Chain of Cytochrome P450 2C19 (P33261 whole entry): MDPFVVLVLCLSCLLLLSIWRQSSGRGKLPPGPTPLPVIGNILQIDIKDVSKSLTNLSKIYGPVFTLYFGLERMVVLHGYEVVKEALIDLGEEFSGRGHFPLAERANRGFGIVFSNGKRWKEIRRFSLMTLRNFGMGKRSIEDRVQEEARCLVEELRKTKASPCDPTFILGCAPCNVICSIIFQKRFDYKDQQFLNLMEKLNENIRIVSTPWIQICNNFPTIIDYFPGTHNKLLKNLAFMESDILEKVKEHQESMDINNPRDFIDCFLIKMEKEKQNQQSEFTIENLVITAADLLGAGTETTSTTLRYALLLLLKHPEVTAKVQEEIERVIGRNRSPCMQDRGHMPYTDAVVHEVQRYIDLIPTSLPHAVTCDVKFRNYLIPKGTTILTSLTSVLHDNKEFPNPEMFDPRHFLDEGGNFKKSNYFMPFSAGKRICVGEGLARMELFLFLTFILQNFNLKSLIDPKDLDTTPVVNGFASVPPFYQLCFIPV
Chain of Cytochrome P450 2E1 (P05181 whole entry, canonical isoform): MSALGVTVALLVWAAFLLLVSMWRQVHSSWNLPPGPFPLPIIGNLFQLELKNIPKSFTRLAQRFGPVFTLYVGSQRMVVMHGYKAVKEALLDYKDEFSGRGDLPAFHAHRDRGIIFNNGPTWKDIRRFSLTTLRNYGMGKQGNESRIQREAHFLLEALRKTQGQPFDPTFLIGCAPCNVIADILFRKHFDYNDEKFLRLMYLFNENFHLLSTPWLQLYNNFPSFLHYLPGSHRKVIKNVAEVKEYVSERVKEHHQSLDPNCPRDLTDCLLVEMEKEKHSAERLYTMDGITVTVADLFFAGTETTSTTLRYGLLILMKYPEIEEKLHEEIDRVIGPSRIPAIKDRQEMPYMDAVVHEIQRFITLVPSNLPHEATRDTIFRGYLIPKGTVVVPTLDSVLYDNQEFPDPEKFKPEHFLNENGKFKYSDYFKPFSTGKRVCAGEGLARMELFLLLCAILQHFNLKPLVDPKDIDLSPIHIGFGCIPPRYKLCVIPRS

- log Pe [2]: -3.48 cm/s
- permeability [3]: 33.8%
- logP [5]: 2.49
- IC50 (Cytochrome P450 2E1): > 5 µM
- solubility kinetic [6]: 2820 µg/mL
- IC50 (Cytochrome P450 3A4): > 5 µM
- pKa [8]: 7.18
- solubility kinetic [9]: 52 µg/mL
- IC50 [10]: 0.013 µM
- IC50 (Cytochrome P450 2C19): > 5 µM
- Ratio IC50 (Rattus norvegicus): 457
- IC50 (Cytochrome P450 2D6): > 5 µM
SMILES: CNCc1cc(=O)oc2cc(OCc3cccc(Cl)c3)ccc12.CS(=O)(=O)O
- ED50 (Mus musculus [1]): 0.24 mg/kg
- Activity (Mus musculus [4]): 60%
- Activity (SH-SY5Y): inactive
- Activity (Mus musculus [7]): 84%
- Activity (Mus musculus [11]): Active
- Activity (Mus musculus [12]): 90%
- Activity (Mus musculus [13]): inactive
